In ChEMBL document CHEMBL3526053, “Species-dependent uptake of glycylsarcosine but not oseltamivir in Pichia pastoris expressing the rat, mouse, and human intestinal peptide transporter PEPT1” (Drug Metab Dispos, 2012):

Experiments:
Format in all cases: ADME
[1] = molecular target: T1, Solute carrier family 15 member 1 (Homo sapiens, UniProt P46059); assay: Drug uptake in Pichia pastoris GS115 expressing human recombinant PEPT1 at 5 uM after 30s by dual-channel liquid scintillation counting analysis in presence of cephapirin relative to control; settings: 0.5 min
T1 sequence (P46059 whole entry): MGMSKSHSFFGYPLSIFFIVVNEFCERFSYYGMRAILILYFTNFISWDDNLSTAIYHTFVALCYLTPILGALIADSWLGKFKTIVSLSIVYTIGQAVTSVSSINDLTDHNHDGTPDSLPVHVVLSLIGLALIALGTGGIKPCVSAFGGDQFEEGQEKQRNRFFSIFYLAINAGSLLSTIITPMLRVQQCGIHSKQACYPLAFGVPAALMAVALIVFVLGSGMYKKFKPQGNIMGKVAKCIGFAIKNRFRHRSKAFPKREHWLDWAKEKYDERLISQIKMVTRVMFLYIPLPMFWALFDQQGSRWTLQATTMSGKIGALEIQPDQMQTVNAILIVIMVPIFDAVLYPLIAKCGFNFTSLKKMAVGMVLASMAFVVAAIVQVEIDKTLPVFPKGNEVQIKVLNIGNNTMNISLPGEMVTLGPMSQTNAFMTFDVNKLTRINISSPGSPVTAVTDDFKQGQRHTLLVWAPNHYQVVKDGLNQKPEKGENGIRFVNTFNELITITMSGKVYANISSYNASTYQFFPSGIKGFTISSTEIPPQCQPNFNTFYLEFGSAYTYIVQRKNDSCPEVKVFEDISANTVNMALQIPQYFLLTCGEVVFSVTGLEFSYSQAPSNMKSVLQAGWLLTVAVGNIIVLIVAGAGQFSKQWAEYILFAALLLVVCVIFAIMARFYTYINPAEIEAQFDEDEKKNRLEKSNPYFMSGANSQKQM
Summary of the method: (§1)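 [3H]GlySar 5.0 µM final, 30-s uptake at 24°C in 100 mM potassium phosphate pH 6.5, with or without a potential inhibitor at 10 mM. Cells are methanol-induced transformants. Values are vector-subtracted and expressed as percent of buffer control. Mean ± SE (n=3). ANOVA with Dunnett's test.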

[2] = molecular target: T2, Solute carrier family 15 member 1 (Mus musculus, UniProt Q9JIP7); assay: Drug uptake in Pichia pastoris GS115 expressing mouse recombinant PEPT1 at 5 uM after 30s by dual-channel liquid scintillation counting analysis in presence of GlyPro relative to control; settings: 0.5 min; summary of the method: as §1
T2 sequence (Q9JIP7 whole entry): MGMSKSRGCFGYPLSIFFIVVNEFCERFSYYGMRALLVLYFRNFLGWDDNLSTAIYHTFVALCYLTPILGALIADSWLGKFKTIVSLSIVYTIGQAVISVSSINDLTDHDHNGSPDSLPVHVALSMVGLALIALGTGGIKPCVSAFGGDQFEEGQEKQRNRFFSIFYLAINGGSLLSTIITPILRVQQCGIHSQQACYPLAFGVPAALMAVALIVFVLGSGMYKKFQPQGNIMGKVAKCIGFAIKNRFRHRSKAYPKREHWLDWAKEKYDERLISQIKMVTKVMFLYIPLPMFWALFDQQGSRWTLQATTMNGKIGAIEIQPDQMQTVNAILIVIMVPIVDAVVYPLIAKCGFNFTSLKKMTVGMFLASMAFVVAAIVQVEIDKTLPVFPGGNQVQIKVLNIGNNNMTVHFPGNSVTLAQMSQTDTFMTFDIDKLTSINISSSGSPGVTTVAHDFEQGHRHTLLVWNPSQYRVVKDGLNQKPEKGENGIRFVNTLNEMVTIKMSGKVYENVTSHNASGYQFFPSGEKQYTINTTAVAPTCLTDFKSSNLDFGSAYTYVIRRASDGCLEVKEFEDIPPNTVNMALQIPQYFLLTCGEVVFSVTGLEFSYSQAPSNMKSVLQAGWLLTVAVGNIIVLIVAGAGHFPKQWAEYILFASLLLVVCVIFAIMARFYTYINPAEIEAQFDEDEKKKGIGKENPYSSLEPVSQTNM

[3] = molecular target: T3, Solute carrier family 15 member 1 (Rattus norvegicus, UniProt P51574); assay: Drug uptake in Pichia pastoris GS115 expressing rat recombinant PEPT1 at 5 uM after 30s by dual-channel liquid scintillation counting analysis in presence of elacridar relative to control; settings: 0.5 min
T3 sequence (P51574 whole entry): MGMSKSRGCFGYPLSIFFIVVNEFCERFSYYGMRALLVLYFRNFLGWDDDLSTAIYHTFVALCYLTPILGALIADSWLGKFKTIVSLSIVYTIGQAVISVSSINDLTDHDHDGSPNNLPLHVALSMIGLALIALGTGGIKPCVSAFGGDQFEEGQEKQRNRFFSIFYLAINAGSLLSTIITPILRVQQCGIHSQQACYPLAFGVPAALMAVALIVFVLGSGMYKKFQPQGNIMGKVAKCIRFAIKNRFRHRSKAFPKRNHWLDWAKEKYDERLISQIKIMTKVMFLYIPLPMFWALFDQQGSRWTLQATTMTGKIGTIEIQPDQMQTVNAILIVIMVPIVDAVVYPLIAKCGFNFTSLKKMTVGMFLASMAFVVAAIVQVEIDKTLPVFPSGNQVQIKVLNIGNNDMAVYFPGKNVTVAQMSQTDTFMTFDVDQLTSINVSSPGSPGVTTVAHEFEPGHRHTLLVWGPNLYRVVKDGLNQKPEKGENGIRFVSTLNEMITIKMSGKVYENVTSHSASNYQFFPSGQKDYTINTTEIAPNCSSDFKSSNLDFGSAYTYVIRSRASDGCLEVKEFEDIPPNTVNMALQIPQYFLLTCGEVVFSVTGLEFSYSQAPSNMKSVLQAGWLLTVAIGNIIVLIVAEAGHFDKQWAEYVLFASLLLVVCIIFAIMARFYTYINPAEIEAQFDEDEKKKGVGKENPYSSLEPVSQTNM
Summary of the method: (§2)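 Rat PEPT1 (pPIC3.5K-rPept1) in GS115 His+Mut+ transformant, methanol-induced 20-24 hr in BMMY at 30°C, washed into 100 mM potassium phosphate pH 6.5. [3H]GlySar final 5.0 µM with inhibitor at 10 mM, 30 sec at 24°C. Counts taken by liquid scintillation after 24 hr standing. Values are vector-subtracted and given as % of buffer control. Mean ± SE, n=3.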

[4] = molecular target: T2, Solute carrier family 15 member 1; assay: Drug uptake in Pichia pastoris GS115 expressing mouse recombinant PEPT1 at 5 uM after 30s by dual-channel liquid scintillation counting analysis in presence of valacyclovir relative to control; settings: in vivo, 0.5 min; summary of the method: as §1
[5] = molecular target: T2, Solute carrier family 15 member 1; assay: Activity at mouse recombinant PEPT1 expressed in Pichia pastoris GS115 assessed as non-saturable rate constant after 30s by dual-channel liquid scintillation counting analysis
Summary of the method: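 [3H]GlySar concentration series 0.005-10 mM, 30-s uptake at 24°C in 100 mM potassium phosphate pH 6.5. Cells come from His+Mut+ GS115 transformants induced 20-24 h in methanol medium. Uptake is normalised to OD600. Data are fitted to Michaelis-Menten plus a first-order nonsaturable term (Kd), weighting unity. Parameters are mean ± SE (n=9).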

[6] = molecular target: T3, Solute carrier family 15 member 1; assay: Drug uptake in Pichia pastoris GS115 expressing rat recombinant PEPT1 at 5 uM after 30s by dual-channel liquid scintillation counting analysis in presence of cephalothin relative to control; settings: 0.5 min; summary of the method: as §2

- Drug uptake [1]: 100%
- Drug uptake [2]: 1.9%
- Drug uptake [3]: 119%
- Drug uptake [4]: 4.5%
- Kd [5]: 2.21 uL/OD/min
- Drug uptake [6]: 119%
Compound: [3H]C(C(=O)O)N(C)C(=O)CN (stereo unspecified)
